# Assay results from ChEMBL document CHEMBL3120122, “Highly potent HCV NS4B inhibitors with activity against multiple genotypes” (J Med Chem, 2014).
# Columns and labels:
# [1] = Intrinsic clearance in human liver microsomes at 3 uM after 1 hr in presence of NADPH and UDP-glucuronic acid; assay type: ADME; conditions: read-out: CLH (converted)
# [2] = Oral bioavailability in Sprague-Dawley rat; assay type: ADME, organism-based; conditions: in vivo
# [3] = system: Hepatitis C virus; assay: Antiviral activity against HCV genotype 2b expressing full length NS4B infected in human HuH7 cells assessed as inhibition of viral RNA replication after 3 days by dual-glo luciferase reporter gene assay; assay type: functional, organism-based, Hepacivirus hominis; conditions: Huh-7, 72 h
# [4] = Volume of distribution at steady state in iv dosed Sprague-Dawley rat administered as 30 mins infusion; assay type: ADME, organism-based; conditions: in vivo, read-out: Vdss
# [5] = system: Hepatitis C virus; assay: Antiviral activity against HCV Con1 expressing NS4B H94N mutant infected in human HuH7 cells assessed as inhibition of viral RNA replication after 3 days by dual-glo luciferase reporter gene assay; assay type: functional, organism-based, Hepacivirus hominis; conditions: isolate Con1, Huh-7, 72 h
# Procedure, shortened: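 Tested in the HCV genotype 1b replicon assay carrying the NS4B H94N substitution, alongside the matched 1a, 1b and 2a-JFH replicon screens.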
# [6] = Selectivity ratio of EC50 for HCV JFH-1 expressing NS4B to EC50 for HCV Con1 expressing wild type NS4B; assay type: functional
# [7] = system: Hepatitis C virus; assay: Antiviral activity against HCV Con1 expressing wild type NS4B infected in human HuH7 cells assessed as inhibition of viral RNA replication after 3 days by dual-glo luciferase reporter gene assay; assay type: functional, organism-based, Hepacivirus hominis; conditions: isolate Con1, Huh-7, 72 h
# Procedure, shortened: (§1)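 Measured in HCV replicon assays, not infection, using genotype 1a, 1b and 2a (JFH) replicons; the read-out is inhibition of replicon replication.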
# [8] = Cytotoxicity against human HuH7 cells; assay type: cell-based, Huh-7
# [9] = system: Hepatitis C virus; assay: Antiviral activity against HCV S52 expressing NS4B infected in human HuH7 cells assessed as inhibition of viral RNA replication after 3 days by dual-glo luciferase reporter gene assay; assay type: functional, organism-based, Hepacivirus hominis; conditions: S52, Huh-7, 72 h
# [10] = system: Hepatitis C virus; assay: Antiviral activity against HCV Con1 expressing NS4B H94S mutant infected in human HuH7 cells assessed as inhibition of viral RNA replication after 3 days by dual-glo luciferase reporter gene assay; assay type: functional, organism-based, Hepacivirus hominis; conditions: isolate Con1, Huh-7, 72 h
# [11] = Clearance in iv dosed Sprague-Dawley rat administered as 30 mins infusion; assay type: ADME, organism-based; conditions: in vivo
# [12] = Intrinsic clearance in rat liver microsomes at 3 uM after 1 hr in presence of NADPH and UDP-glucuronic acid; assay type: ADME; conditions: read-out: CLH (converted)
# [13] = system: Hepatitis C virus; assay: Antiviral activity against HCV JFH-1 expressing NS4B infected in human HuH7 cells assessed as inhibition of viral RNA replication after 3 days by dual-glo luciferase reporter gene assay; assay type: functional, organism-based, Hepacivirus hominis; conditions: JFH-1, Huh-7, 72 h
# [14] = Half life in iv dosed Sprague-Dawley rat administered as 30 mins infusion; assay type: ADME, organism-based; conditions: in vivo
# [15] = system: Hepatitis C virus; assay: Antiviral activity against HCV ED43 expressing NS4B infected in human HuH7 cells assessed as inhibition of viral RNA replication after 3 days by dual-glo luciferase reporter gene assay; assay type: functional, organism-based, Hepacivirus hominis; conditions: ED43, Huh-7, 72 h
# [16] = Lipophilicity, log D of the compound at pH 7.4 by chromatographic analysis; assay type: physicochemical; conditions: buffer
# [17] = system: Hepatitis C virus; assay: Antiviral activity against HCV H77 expressing wild type NS4B infected in human HuH7 cells assessed as inhibition of viral RNA replication after 3 days by dual-glo luciferase reporter gene assay; assay type: functional, organism-based, Hepacivirus hominis; conditions: genotype 1a H77, Huh-7, 72 h; procedure, shortened: as §1
# [18] = system: Hepatitis C virus; assay: Antiviral activity against HCV genotype 6a expressing NS4B infected in human HuH7 cells assessed as inhibition of viral RNA replication after 3 days by dual-glo luciferase reporter gene assay; assay type: functional, organism-based, Hepacivirus hominis; conditions: Huh-7, 72 h
# [19] = Displacement of tritium labeled (R)-6-cyclopropyl-4-methyl-N-(morpholin-3-ylmethyl)-8-(trifluoromethyl)quinoline-2-carboxamide from recombinant HCV genotype 1b C-terminal His6-tagged NS4B expressed in baculovirus infected insect SF9 cells after overnight incubation by scintillation proximity assay; parameters: species or system Hepatitis C virus subtype 1b
# [20] = system: Hepatitis C virus; assay: Selectivity ratio of EC50 for HCV Con1 expressing NS4B H94N mutant to EC50 for HCV Con1 expressing wild type NS4B; assay type: functional, Hepacivirus hominis, isolate Con1
Compound,CLint scaled at 3 µM [1],bioavailability [2],EC50 [3],Vd [4],EC50 [5],Ratio EC50 [6],EC50 [7],CC50 [8],EC50 [9],EC50 [10],clearance [11],CLint scaled at 3 µM [12],EC50 [13],half-life [14],EC50 [15],chromatographic logD [16],EC50 [17],EC50 [18],Kd [19],Ratio EC50 [20]
Cc1cc(-c2nnc(N[C@H]3C[C@](O)(C(F)F)C3)o2)nc2c(C(C)(C)C)cc(NCC(F)(F)F)cc12,3.33 mL/min/kg,25%,0.16 nM,5 L/kg,0.74 nM,312,0.08 nM,5440 nM,2.3 nM,4.4 nM,14.5 mL/min/kg,3.67 mL/min/kg,25 nM,5.2 h,0.76 nM,3.7,0.05 nM,–,–,–
Cc1cc(-c2nnc(NCC3OCCO3)o2)nc2c(C(C)(C)C)cc(NCC(F)(F)F)cc12,–,–,–,–,4.3 nM,–,0.15 nM,16000 nM,–,–,–,–,1100 nM,–,–,3.6,–,–,–,–
COc1cc(C(F)(F)F)c2nc(-c3nnc(NCC4OCCO4)o3)cc(C)c2c1,–,–,–,–,719 nM,–,32 nM,50000 nM,–,–,–,–,–,–,–,3.4,–,–,–,–
Cc1cc(-c2nnc(N[C@@H]3CCC[C@H](O)C3)o2)nc2c(C(C)(C)C)cc(NCC(F)(F)F)cc12,3.67 mL/min/kg,88%,0.6 nM,2.4 L/kg,0.6 nM,30,0.09 nM,6250 nM,3.7 nM,0.34 nM,10.8 mL/min/kg,4 mL/min/kg,3 nM,11 h,0.9 nM,3.6,0.08 nM,3.1 nM,–,–
Cc1cc(-c2nnc(NCC3OCCO3)o2)nc2c(C(C)(C)C)cc(OCC(F)(F)F)cc12,–,–,–,–,54 nM,2720,1.3 nM,20400 nM,–,–,–,–,3580 nM,–,–,3.9,0.9 nM,–,31 nM,42
Cc1cc(-c2nnc(N[C@H]3C[C@](O)(C(F)F)C3)o2)nc2c(C(C)(C)C)cc(OCC(F)(F)F)cc12,–,–,–,–,3.4 nM,–,0.32 nM,6240 nM,–,–,–,–,684 nM,–,–,4.1,–,–,–,–
Cc1cc(-c2nnc(N[C@@H]3CCC[C@H](O)C3)o2)nc2c(C(C)(C)C)cc(OCC(F)(F)F)cc12,–,–,0.9 nM,–,5.5 nM,300,0.32 nM,20900 nM,30 nM,–,–,–,96 nM,–,1.5 nM,4,0.09 nM,–,–,–
Cc1cc(-c2nnc(NCC3OCCO3)o2)nc2c(C(F)(F)F)cc(OCC(F)(F)F)cc12,–,–,–,–,206 nM,–,5 nM,26600 nM,–,–,–,–,15600 nM,–,–,3.6,–,–,–,–
Cc1cc(-c2nnc(NC3CCCC3)o2)nc2c(C(C)(C)C)cc(NCC(F)(F)F)cc12,–,–,–,–,5.2 nM,–,0.15 nM,15800 nM,–,–,–,–,525 nM,–,–,4.6,–,–,–,–
Cc1cc(-c2nnc(N[C@H]3C[C@H](O)C3)o2)nc2c(C(C)(C)C)cc(OCC(F)(F)F)cc12,–,–,–,–,714 nM,–,3.5 nM,25900 nM,–,–,–,–,5220 nM,–,–,–,–,–,–,–
Cc1cc(-c2nnc(NC3CCCC3)o2)nc2c(C(C)(C)C)cc(OCC(F)(F)F)cc12,–,–,–,–,35 nM,–,0.63 nM,–,–,–,–,–,3030 nM,–,–,4.9,–,–,–,–
Cc1cc(-c2nnc(N[C@H]3CCC[C@@H](O)C3)o2)nc2c(C(C)(C)C)cc(NCC(F)(F)F)cc12,–,–,–,–,–,–,–,–,–,–,–,–,201 nM,–,–,–,–,–,–,–
Cc1cc(-c2nnc(Nc3ccccc3)o2)nc2c(C(F)(F)F)cc(-c3ccccc3)cc12,7.67 mL/min/kg,–,–,1.8 L/kg,–,–,5.9 nM,86400 nM,–,–,17.5 mL/min/kg,11.7 mL/min/kg,> 20000 nM,2.3 h,–,5.6,–,–,–,–
Cc1cc(-c2nnc(N[C@H]3C[C@@H](O)C3)o2)nc2c(C(C)(C)C)cc(OCC(F)(F)F)cc12,–,–,–,–,41 nM,–,1.3 nM,10800 nM,–,–,–,–,208 nM,–,–,3.4,–,–,–,–
